According to ChEMBL document CHEMBL1649460, “Integron mobilization unit as a source of mobility of antibiotic resistance genes” (2009):
Converted amounts (≈) assume the structure as drawn.

Tests used:
Pseudomonas aeruginosa [1] = assay: Antimicrobial activity against Pseudomonas aeruginosa PU21 by agar dilution method; type: functional
How it was run: (§1)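 MICs by agar dilution, with β-lactams tested alone. Colistin was the exception, read by Etest strip. Results interpreted according to CLSI guidelines.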

Escherichia coli [2] = assay: Antimicrobial activity against Escherichia coli J53 harboring pCHE-B plasmid expressing blaSHV-5 gene by agar dilution in presence of beta-lactamase inhibitor clavulanic acid
Escherichia coli [3] = assay: Antimicrobial activity against Escherichia coli J53 by agar dilution in presence of beta-lactamase inhibitor clavulanic acid
Escherichia coli [4] = assay: Antimicrobial activity against Escherichia coli J53 harboring pCHE-B plasmid expressing blaSHV-5 gene by agar dilution method; type: functional
Escherichia coli [5] = assay: Antimicrobial activity against Escherichia coli J53 harboring pCHE-A plasmid expressing blaGES-5 gene by agar dilution in presence of beta-lactamase inhibitor clavulanic acid
Enterobacter cloacae [6] = assay: Antimicrobial activity against Enterobacter cloacae CHE-2 harboring blaGES-5 and blaSHV-5 gene by agar dilution in presence of beta-lactamase inhibitor clavulanic acid; type: functional
How it was run: (§2)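 Agar dilution MICs of β-lactams, each tested with clavulanic acid held at a fixed 4 µg/ml. Results interpreted according to CLSI guidelines.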

Escherichia coli [7] = assay: Antimicrobial activity against Escherichia coli J53 harboring pCHE-A plasmid expressing blaGES-5 gene by agar dilution method; type: functional
Escherichia coli [8] = assay: Antimicrobial activity against Escherichia coli J53 by agar dilution method; type: functional; how it was run: as §1
Enterobacter cloacae [9] = assay: Antimicrobial activity against Enterobacter cloacae CHE-2 harboring blaGES-5 and blaSHV-5 gene by agar dilution method; type: functional; how it was run: as §1
Pseudomonas aeruginosa [10] = assay: Antimicrobial activity against Pseudomonas aeruginosa PU21 by agar dilution in presence of beta-lactamase inhibitor clavulanic acid; type: functional; how it was run: as §2
Pseudomonas aeruginosa [11] = assay: Antimicrobial activity against Pseudomonas aeruginosa PU21 harboring pCHE-A plasmid expressing blaGES-5 gene by agar dilution in presence of beta-lactamase inhibitor clavulanic acid; type: functional
How it was run: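 MICs by agar dilution. Beta-lactams tested alone and with clavulanic acid held at a fixed 4 µg/ml. Results were interpreted against CLSI guidelines.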

Pseudomonas aeruginosa [12] = assay: Antimicrobial activity against Pseudomonas aeruginosa PU21 harboring pCHE-A plasmid expressing blaGES-5 gene by agar dilution method; type: functional
How it was run: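 Natural plasmid pCHE-A was electrotransformed into electrocompetent P. aeruginosa PU21, and transformants were selected on agar with ticarcillin 100 µg/ml. MICs by agar dilution, with β-lactams tested alone; colistin by Etest. Interpreted per CLSI.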

**Q.** What does the source list for `CC1(C)S[C@@H]2[C@H](NC(=O)[C@H](N)c3ccc(O)cc3)C(=O)N2[C@H]1C(=O)O` [AMOXICILLIN]?
**A.** MIC (Pseudomonas aeruginosa [1]): > 512 µg/mL; MIC (Escherichia coli [2]): 4 µg/mL; MIC (Escherichia coli [3]): 2 µg/mL; MIC (Escherichia coli [4]): > 512 µg/mL; MIC (Escherichia coli [5]): 16 µg/mL; MIC (Enterobacter cloacae [6]): > 256 µg/mL; MIC (Escherichia coli [7]): > 512 µg/mL; MIC (Escherichia coli [8]): 2 µg/mL (≈ 5.47 µM); MIC (Enterobacter cloacae [9]): > 512 µg/mL; MIC (Pseudomonas aeruginosa [10]): > 512 µg/mL

**Q.** For `CO[C@@]1(NC(=O)Cc2cccs2)C(=O)N2C(C(=O)O)=C(COC(N)=O)CS[C@@H]21` [CEFOXITIN], which MIC (Pseudomonas aeruginosa [1]) is on record?
**A.** Its MIC is over 512 µg/mL.

**Q.** And the MIC (Escherichia coli [4])?
**A.** The MIC was 4 µg/mL (≈ 9.36 µM).

**Q.** What about the MIC (Escherichia coli [7]) of the same molecule?
**A.** The MIC was 128 µg/mL (≈ 299 µM).

**Q.** What about the MIC (Escherichia coli [8]) of the same molecule?
**A.** Its MIC is 4 µg/mL (≈ 9.36 µM).

**Q.** And the MIC (Enterobacter cloacae [9])?
**A.** Its MIC is over 512 µg/mL.

**Q.** With `CC(C)(O/N=C(\C(=O)N[C@@H]1C(=O)N2C(C(=O)[O-])=C(C[n+]3ccccc3)CS[C@H]12)c1csc(N)n1)C(=O)O` [CEFTAZIDIME] as the molecule, how does the MIC (Pseudomonas aeruginosa [1]) read?
**A.** The MIC was 1 µg/mL (≈ 1.83 µM).

**Q.** And the MIC (Escherichia coli [2])?
**A.** Its MIC is 4 µg/mL.

**Q.** And the MIC (Pseudomonas aeruginosa [11])?
**A.** Its MIC is 64 µg/mL.

**Q.** What about the MIC (Pseudomonas aeruginosa [12]) of the same molecule?
**A.** Its MIC is 256 µg/mL (≈ 468 µM).

**Q.** What about the MIC (Escherichia coli [3]) of the same molecule?
**A.** The MIC was 0.06 µg/mL.

**Q.** And the MIC (Escherichia coli [4])?
**A.** The MIC was 256 µg/mL (≈ 468 µM).

**Q.** What about the MIC (Escherichia coli [5]) of the same molecule?
**A.** The MIC was 16 µg/mL.

**Q.** What about the MIC (Enterobacter cloacae [6]) of the same molecule?
**A.** The MIC was 256 µg/mL.

**Q.** What about the MIC (Escherichia coli [7]) of the same molecule?
**A.** The MIC was 128 µg/mL (≈ 234 µM).

**Q.** And the MIC (Escherichia coli [8])?
**A.** Its MIC is 0.06 µg/mL (≈ 0.11 µM).

**Q.** What about the MIC (Enterobacter cloacae [9]) of the same molecule?
**A.** Its MIC is over 512 µg/mL.

**Q.** And the MIC (Pseudomonas aeruginosa [10])?
**A.** The MIC was 1 µg/mL.

**Q.** How did the MIC (Pseudomonas aeruginosa [1]) turn out when `C[C@@H](O)[C@H]1C(=O)N2C(C(=O)O)=C(S[C@@H]3CN[C@H](C(=O)Nc4cccc(C(=O)O)c4)C3)[C@H](C)[C@H]12` [ERTAPENEM] was run?
**A.** Its MIC is 8 µg/mL (≈ 16.8 µM).

**Q.** And the MIC (Pseudomonas aeruginosa [12])?
**A.** The MIC was over 32 µg/mL.

**Q.** And the MIC (Escherichia coli [4])?
**A.** Its MIC is 0.06 µg/mL (≈ 0.126 µM).

**Q.** What about the MIC (Escherichia coli [7]) of the same molecule?
**A.** The MIC was 0.12 µg/mL (≈ 0.252 µM).

**Q.** And the MIC (Escherichia coli [8])?
**A.** Its MIC is 0.03 µg/mL (≈ 0.0631 µM).

**Q.** And the MIC (Enterobacter cloacae [9])?
**A.** Its MIC is over 32 µg/mL.

**Q.** `C[C@@H](O)[C@H]1C(=O)N2C(C(=O)O)=C(SCCNC=N)C[C@H]12` [IMIPENEM ANHYDROUS] was tested. Which MIC (Pseudomonas aeruginosa [1]) did it give?
**A.** Its MIC is 2 µg/mL (≈ 6.68 µM).

**Q.** And the MIC (Pseudomonas aeruginosa [12])?
**A.** Its MIC is 16 µg/mL (≈ 53.4 µM).

**Q.** And the MIC (Escherichia coli [4])?
**A.** Its MIC is 0.06 µg/mL (≈ 0.2 µM).

**Q.** What about the MIC (Escherichia coli [7]) of the same molecule?
**A.** The MIC was 1 µg/mL (≈ 3.34 µM).

**Q.** What about the MIC (Enterobacter cloacae [9]) of the same molecule?
**A.** Its MIC is over 32 µg/mL.

**Q.** With `C[C@@H](O)[C@H]1C(=O)N2C(C(=O)O)=C(S[C@@H]3CN[C@H](C(=O)N(C)C)C3)[C@H](C)[C@H]12` [MEROPENEM] as the molecule, how does the MIC (Pseudomonas aeruginosa [1]) read?
**A.** The MIC was 0.5 µg/mL (≈ 1.3 µM).

**Q.** What about the MIC (Pseudomonas aeruginosa [12]) of the same molecule?
**A.** Its MIC is over 32 µg/mL.

**Q.** What about the MIC (Escherichia coli [4]) of the same molecule?
**A.** Its MIC is 0.06 µg/mL (≈ 0.156 µM).

**Q.** And the MIC (Escherichia coli [7])?
**A.** Its MIC is 0.25 µg/mL (≈ 0.652 µM).

**Q.** What about the MIC (Escherichia coli [8]) of the same molecule?
**A.** The MIC was 0.03 µg/mL (≈ 0.0782 µM).

**Q.** And the MIC (Enterobacter cloacae [9])?
**A.** Its MIC is over 32 µg/mL.
